Data: ChEMBL document CHEMBL5058577, “EUbOPEN Chemogenomics Library 2 (Multiplex)” (2022)

System: Fibroblast
Experiment: Multiplex assay against human fibroblast
Assay type: toxicity, cell-based
Procedure, shortened: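 Hoechst33342, BioTracker Green Microtubule Cytoskeleton Dye, MitoTracker Red and Annexin V Alexa Fluor 680 were added to live cells at seeding, and imaging on a CQ1 microscope at 37°C and 5% CO2 followed compound addition. Gating by CellPathfinder machine learning separated cells into Hoechst high-intensity objects or normal cells, then normal cells into healthy, pyknosed or fragmented nuclei, then pyknosed cells into mitotic or apoptotic. Per cents of healthy-nucleus cells are reported for the tubulin, mitochondrial-mass and membrane-permeability phenotypes.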

[1] = 12 h, 1 µM, compound concentration 1 uM, replicate 1
[2] = 12 h, 1 µM, compound concentration 1 uM, replicate 2
[3] = 12 h, 10 µM, compound concentration 10 uM, replicate 1
[4] = 12 h, 10 µM, compound concentration 10 uM, replicate 2
[5] = 24 h, 1 µM, compound concentration 1 uM, replicate 1
[6] = 24 h, 1 µM, compound concentration 1 uM, replicate 2
[7] = 24 h, 10 µM, compound concentration 10 uM, replicate 1
[8] = 24 h, 10 µM, compound concentration 10 uM, replicate 2
[9] = 48 h, 1 µM, compound concentration 1 uM, replicate 1
[10] = 48 h, 1 µM, compound concentration 1 uM, replicate 2
[11] = 48 h, 10 µM, compound concentration 10 uM, replicate 1
[12] = 48 h, 10 µM, compound concentration 10 uM, replicate 2

## CCCCCCNC(=O)Nc1ccc(S(=O)(=O)Nc2ccc(CCNC[C@H](O)COc3ccc(O)cc3)cc2)cc1 [L-755507]
[1]
  Population Apoptotic (%): 40%
  Population Fragmented Nuclei (%): 27%
  Population Healthy Nuclei (%): 59%
  Population Hoechst High Intensity Objects (%): 1%
  Population Membrane Permeable-Phenotype (%): 3%
  Population Mitochondria Different-Phenotype (%): 6%
  Population Mitotic Cells (%): 60%
  Population Normal (%): 98%
  Population Pyknosed Nuclei (%): 12%
  Population Tubulin-Different-Phenotype (%): 34%
  Total Cell Count: 198
[2]
  Population Apoptotic (%): 46%
  Population Fragmented Nuclei (%): 21%
  Population Hoechst High Intensity Objects (%): 3%
  Population Mitochondria Different-Phenotype (%): 3%
  Population Mitotic Cells (%): 53%
  Population Normal (%): 96%
  Population Pyknosed Nuclei (%): 19%
  Population Tubulin-Different-Phenotype (%): 36%
  Total Cell Count: 160
[3]
  Population Apoptotic (%): 45%
  Population Fragmented Nuclei (%): 17%
  Population Healthy Nuclei (%): 72%
  Population Hoechst High Intensity Objects (%): 5%
  Population Membrane Permeable-Phenotype (%): 0%
  Population Mitochondria Different-Phenotype (%): 10%
  Population Mitotic Cells (%): 54%
  Population Normal (%): 94%
  Population Pyknosed Nuclei (%): 10%
  Population Tubulin-Different-Phenotype (%): 47%
  Total Cell Count: 218
[4]
  Population Apoptotic (%): 42%
  Population Fragmented Nuclei (%): 34%
  Population Healthy Nuclei (%): 48%
  Population Membrane Permeable-Phenotype (%): 1%
  Population Mitochondria Different-Phenotype (%): 19%
  Population Mitotic Cells (%): 57%
  Population Pyknosed Nuclei (%): 17%
  Population Tubulin-Different-Phenotype (%): 64%
  Total Cell Count: 172
[5]
  Population Apoptotic (%): 31%
  Population Fragmented Nuclei (%): 26%
  Population Healthy Nuclei (%): 63%
  Population Hoechst High Intensity Objects (%): 1%
  Population Membrane Permeable-Phenotype (%): 0%
  Population Mitochondria Different-Phenotype (%): 3%
  Population Mitotic Cells (%): 68%
  Population Normal (%): 98%
  Population Pyknosed Nuclei (%): 9%
  Population Tubulin-Different-Phenotype (%): 27%
  Total Cell Count: 196
[6]
  Population Apoptotic (%): 39%
  Population Healthy Nuclei (%): 59%
  Population Hoechst High Intensity Objects (%): 2%
  Population Membrane Permeable-Phenotype (%): 3%
  Population Mitochondria Different-Phenotype (%): 12%
  Population Mitotic Cells (%): 60%
  Population Normal (%): 97%
  Population Pyknosed Nuclei (%): 13%
  Population Tubulin-Different-Phenotype (%): 44%
  Total Cell Count: 176
[7]
  Population Apoptotic (%): 72%
  Population Fragmented Nuclei (%): 21%
  Population Healthy Nuclei (%): 70%
  Population Hoechst High Intensity Objects (%): 8%
  Population Membrane Permeable-Phenotype (%): 0%
  Population Mitochondria Different-Phenotype (%): 8%
  Population Mitotic Cells (%): 27%
  Population Normal (%): 91%
  Population Pyknosed Nuclei (%): 8%
  Population Tubulin-Different-Phenotype (%): 38%
  Total Cell Count: 232
[8]
  Population Apoptotic (%): 50%
  Population Fragmented Nuclei (%): 38%
  Population Healthy Nuclei (%): 51%
  Population Hoechst High Intensity Objects (%): 4%
  Population Membrane Permeable-Phenotype (%): 3%
  Population Mitochondria Different-Phenotype (%): 19%
  Population Mitotic Cells (%): 50%
  Population Normal (%): 95%
  Population Pyknosed Nuclei (%): 9%
  Population Tubulin-Different-Phenotype (%): 65%
  Total Cell Count: 168
[9]
  Population Apoptotic (%): 62%
  Population Fragmented Nuclei (%): 28%
  Population Healthy Nuclei (%): 63%
  Population Hoechst High Intensity Objects (%): 3%
  Population Membrane Permeable-Phenotype (%): 0%
  Population Mitochondria Different-Phenotype (%): 4%
  Population Mitotic Cells (%): 37%
  Population Normal (%): 96%
  Population Pyknosed Nuclei (%): 8%
  Population Tubulin-Different-Phenotype (%): 31%
  Total Cell Count: 201
[10]
  Population Apoptotic (%): 53%
  Population Fragmented Nuclei (%): 33%
  Population Healthy Nuclei (%): 58%
  Population Hoechst High Intensity Objects (%): 4%
  Population Membrane Permeable-Phenotype (%): 1%
  Population Mitochondria Different-Phenotype (%): 6%
  Population Mitotic Cells (%): 46%
  Population Normal (%): 95%
  Population Tubulin-Different-Phenotype (%): 33%
  Total Cell Count: 170
[11]
  Population Apoptotic (%): 79%
  Population Fragmented Nuclei (%): 19%
  Population Healthy Nuclei (%): 69%
  Population Hoechst High Intensity Objects (%): 6%
  Population Membrane Permeable-Phenotype (%): 1%
  Population Mitochondria Different-Phenotype (%): 8%
  Population Mitotic Cells (%): 20%
  Population Normal (%): 93%
  Population Pyknosed Nuclei (%): 10%
  Population Tubulin-Different-Phenotype (%): 49%
  Total Cell Count: 240
[12]
  Population Apoptotic (%): 71%
  Population Fragmented Nuclei (%): 42%
  Population Healthy Nuclei (%): 53%
  Population Hoechst High Intensity Objects (%): 3%
  Population Membrane Permeable-Phenotype (%): 5%
  Population Mitochondria Different-Phenotype (%): 11%
  Population Mitotic Cells (%): 28%
  Population Normal (%): 96%
  Population Pyknosed Nuclei (%): 3%
  Population Tubulin-Different-Phenotype (%): 55%
  Total Cell Count: 184

## CN1CCN2c3ccccc3Cc3ccccc3C2C1.Cl (configuration not stated) [MIANSERIN HYDROCHLORIDE]
[1]
  Population Apoptotic (%): 55%
  Population Fragmented Nuclei (%): 28%
  Population Healthy Nuclei (%): 56%
  Population Hoechst High Intensity Objects (%): 2%
  Population Membrane Permeable-Phenotype (%): 1%
  Population Mitochondria Different-Phenotype (%): 0%
  Population Mitotic Cells (%): 45%
  Population Normal (%): 97%
  Population Pyknosed Nuclei (%): 14%
  Population Tubulin-Different-Phenotype (%): 31%
  Total Cell Count: 138
[2]
  Population Apoptotic (%): 38%
  Population Fragmented Nuclei (%): 27%
  Population Healthy Nuclei (%): 50%
  Population Hoechst High Intensity Objects (%): 4%
  Population Membrane Permeable-Phenotype (%): 12%
  Population Mitochondria Different-Phenotype (%): 5%
  Population Mitotic Cells (%): 61%
  Population Normal (%): 95%
  Population Pyknosed Nuclei (%): 22%
  Population Tubulin-Different-Phenotype (%): 56%
  Total Cell Count: 119
[3]
  Population Apoptotic (%): 55%
  Population Fragmented Nuclei (%): 15%
  Population Healthy Nuclei (%): 68%
  Population Hoechst High Intensity Objects (%): 5%
  Population Membrane Permeable-Phenotype (%): 1%
  Population Mitochondria Different-Phenotype (%): 3%
  Population Mitotic Cells (%): 44%
  Population Normal (%): 94%
  Population Pyknosed Nuclei (%): 15%
  Population Tubulin-Different-Phenotype (%): 14%
  Total Cell Count: 126
[4]
  Population Apoptotic (%): 33%
  Population Fragmented Nuclei (%): 24%
  Population Healthy Nuclei (%): 48%
  Population Hoechst High Intensity Objects (%): 6%
  Population Membrane Permeable-Phenotype (%): 3%
  Population Mitochondria Different-Phenotype (%): 7%
  Population Mitotic Cells (%): 66%
  Population Normal (%): 93%
  Population Pyknosed Nuclei (%): 27%
  Population Tubulin-Different-Phenotype (%): 40%
  Total Cell Count: 116
[5]
  Population Apoptotic (%): 52%
  Population Fragmented Nuclei (%): 32%
  Population Healthy Nuclei (%): 55%
  Population Hoechst High Intensity Objects (%): 2%
  Population Membrane Permeable-Phenotype (%): 0%
  Population Mitochondria Different-Phenotype (%): 2%
  Population Mitotic Cells (%): 47%
  Population Normal (%): 97%
  Population Pyknosed Nuclei (%): 12%
  Population Tubulin-Different-Phenotype (%): 29%
  Total Cell Count: 143
[6]
  Population Apoptotic (%): 36%
  Population Fragmented Nuclei (%): 30%
  Population Healthy Nuclei (%): 50%
  Population Hoechst High Intensity Objects (%): 3%
  Population Membrane Permeable-Phenotype (%): 6%
  Population Mitochondria Different-Phenotype (%): 1%
  Population Mitotic Cells (%): 63%
  Population Normal (%): 96%
  Population Pyknosed Nuclei (%): 19%
  Population Tubulin-Different-Phenotype (%): 53%
  Total Cell Count: 119
[7]
  Population Apoptotic (%): 61%
  Population Fragmented Nuclei (%): 14%
  Population Healthy Nuclei (%): 73%
  Population Hoechst High Intensity Objects (%): 5%
  Population Membrane Permeable-Phenotype (%): 0%
  Population Mitochondria Different-Phenotype (%): 1%
  Population Mitotic Cells (%): 38%
  Population Normal (%): 95%
  Population Pyknosed Nuclei (%): 11%
  Population Tubulin-Different-Phenotype (%): 11%
  Total Cell Count: 120
[8]
  Population Apoptotic (%): 48%
  Population Fragmented Nuclei (%): 31%
  Population Healthy Nuclei (%): 47%
  Population Hoechst High Intensity Objects (%): 4%
  Population Membrane Permeable-Phenotype (%): 10%
  Population Mitochondria Different-Phenotype (%): 5%
  Population Mitotic Cells (%): 52%
  Population Pyknosed Nuclei (%): 20%
  Population Tubulin-Different-Phenotype (%): 53%
  Total Cell Count: 127
[9]
  Population Apoptotic (%): 78%
  Population Fragmented Nuclei (%): 35%
  Population Healthy Nuclei (%): 55%
  Population Hoechst High Intensity Objects (%): 2%
  Population Membrane Permeable-Phenotype (%): 0%
  Population Mitochondria Different-Phenotype (%): 2%
  Population Mitotic Cells (%): 21%
  Population Normal (%): 97%
  Population Pyknosed Nuclei (%): 9%
  Population Tubulin-Different-Phenotype (%): 35%
  Total Cell Count: 151
[10]
  Population Apoptotic (%): 46%
  Population Fragmented Nuclei (%): 36%
  Population Healthy Nuclei (%): 51%
  Population Hoechst High Intensity Objects (%): 3%
  Population Membrane Permeable-Phenotype (%): 3%
  Population Mitochondria Different-Phenotype (%): 10%
  Population Mitotic Cells (%): 53%
  Population Normal (%): 96%
  Population Pyknosed Nuclei (%): 11%
  Population Tubulin-Different-Phenotype (%): 50%
  Total Cell Count: 116
[11]
  Population Apoptotic (%): 57%
  Population Fragmented Nuclei (%): 15%
  Population Healthy Nuclei (%): 71%
  Population Hoechst High Intensity Objects (%): 5%
  Population Membrane Permeable-Phenotype (%): 0%
  Population Mitochondria Different-Phenotype (%): 2%
  Population Mitotic Cells (%): 42%
  Population Normal (%): 94%
  Population Pyknosed Nuclei (%): 12%
  Population Tubulin-Different-Phenotype (%): 16%
  Total Cell Count: 115
[12]
  Population Apoptotic (%): 38%
  Population Fragmented Nuclei (%): 29%
  Population Healthy Nuclei (%): 55%
  Population Hoechst High Intensity Objects (%): 3%
  Population Membrane Permeable-Phenotype (%): 10%
  Population Mitochondria Different-Phenotype (%): 1%
  Population Mitotic Cells (%): 61%
  Population Normal (%): 96%
  Population Pyknosed Nuclei (%): 14%
  Population Tubulin-Different-Phenotype (%): 37%
  Total Cell Count: 125
